# Screening data from PubChem BioAssay.
# MLL AF4-AF9 inh: inhibitors of human MLL-AF4/AF9 interaction; AlphaScreen, biotin-AF4 peptide binding to FLAG-AF9; inhibition, % at 10 µM; 350,000 tested, 0.47% active;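 active means every replicate reaching a set inhibition limit, whatever the replicate mean, cut at about 25% in these data; inconclusive means mean inhibition reaches that limit but some replicates miss it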;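 further: 0% = plate neutral control median and 100% = total signal loss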
# Target sequence (P42568 whole entry, looked up): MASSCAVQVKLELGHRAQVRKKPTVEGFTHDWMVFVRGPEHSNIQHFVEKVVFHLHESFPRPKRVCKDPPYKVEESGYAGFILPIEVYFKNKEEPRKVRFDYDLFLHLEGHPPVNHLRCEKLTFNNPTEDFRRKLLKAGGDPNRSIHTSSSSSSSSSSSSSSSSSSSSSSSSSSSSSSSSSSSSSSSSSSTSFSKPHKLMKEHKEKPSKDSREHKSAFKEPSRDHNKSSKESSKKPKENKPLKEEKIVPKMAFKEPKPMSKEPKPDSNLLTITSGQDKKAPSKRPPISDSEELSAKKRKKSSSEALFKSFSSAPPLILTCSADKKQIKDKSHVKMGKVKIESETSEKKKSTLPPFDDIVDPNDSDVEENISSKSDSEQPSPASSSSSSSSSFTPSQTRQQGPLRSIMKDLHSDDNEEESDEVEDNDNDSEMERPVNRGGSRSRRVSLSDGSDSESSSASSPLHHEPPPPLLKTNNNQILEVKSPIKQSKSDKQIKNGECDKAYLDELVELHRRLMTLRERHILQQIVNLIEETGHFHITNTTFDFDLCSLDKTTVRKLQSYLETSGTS
# INS-1E GSIS act: primary screen for activators of insulin secretion dependent on glucose, INS-1E cells, GLuc reporter luminescence; activation, % at 16.6 µM; 370,000 tested, 0.61% active; AID 743287; INS-1E GLuc reporter insulin secretion, 2-3 h;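 active means lowest replicate activation of at least 40%, so every replicate reaches that level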;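 further: 0% = median of neutral control wells and 100% = median of IBMX positive control wells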
# S100A4 MyoIIA: S100A4-myosin IIA interaction inhibition; P26447; S100A4/TAMRA-MyoIIA peptide fluorescence polarization; inhibition, % at 10.7 µM; 360,000 tested, 0.14% active;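 active means mean inhibition of at least 70% across replicates, with every replicate also reaching that level; inconclusive means mean inhibition reaches 70% but some replicates fall short; inactive means mean inhibition below 70%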
# Target sequence (P26447 whole entry, looked up): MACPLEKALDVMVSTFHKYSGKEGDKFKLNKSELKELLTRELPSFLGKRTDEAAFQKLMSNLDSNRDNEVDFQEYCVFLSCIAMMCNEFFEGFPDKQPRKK
#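 Material: S100A4 monomer (human). Medium: Calcium-containing HEPES buffer, pH 7.2. Probe or stimulus: labelled myosin peptide probe, 5 nM. Compound dosing: one concentration per compound. Timing: polarization read 5 min after assay mix addition, stable 5–60 min. Benchmarks: DMSO as neutral control, TFP as positive control.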
# RAD52 inh: blocks human RAD52 DNA annealing; inhibition, % at 18.7 µM; P43351; 360,000 tested, 0.46% active; AID 651710; recombinant RAD52 DNA annealing, FRET fluorescence;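 active means every replicate showing at least 50% inhibition; inconclusive means mean inhibition at least 50% but not in every replicate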
# RAD54 inh: blocks human RAD54 Holliday junction branch migration. 360,000 tested, 0.14% active. Q92698. inhibition, % at 10.4 µM. FAM/BHQ fluorescence. AID 602329;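 active means mean normalized replicate activity at least 40 and at least half of replicates scoring 40 or more; inconclusive means only one of the two criteria met; inactive means mean below 40 and under half of replicates reaching 40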;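 further: 0% = median of neutral control wells and 100% = median of positive control wells; inhibitors cause a drop in the FAM fluorescence signal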
# AlphaScreen intf: AlphaScreen signal interference counter-screen hit | shares compounds with MLL AF4-AF9 inh | AC50, µM (titrated, usually from 12 µM), without a hit: top-dose activity change, negative = inhibition | AID 720494 | signal luminescence | 530 tested, 45% active; cut-off not given, nearly all actives have AC50 up to about 14 µM
# DNA binder FP: counter-screen for RAD52 inhibitors: DNA binding compounds; Salmon sperm DNA/acridine orange FP displacement; AC50, µM; shares compounds with RAD52 inh; 1,000 tested, 8% active;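 active means fitted half-maximal concentration for signal loss at or below twice the highest dose tested, in every separate run, actives reach about 64 µM in these data; inconclusive means runs disagree, or flat partial signal loss, or poor fit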
# Numbers without * were called inactive; i = inactive; ? = inconclusive; · = no result given; ! = not active in a repeat. Shown are actives, neighbours in structure and some others; about 1.3% of the full set was active somewhere.
SMILES,MLL AF4-AF9 inh,INS-1E GSIS act,S100A4 MyoIIA,RAD52 inh,RAD54 inh,AlphaScreen intf,DNA binder FP
CNC[C@H]1OCCCC[C@H](C)Oc2ccc(NC(=O)Nc3cccc4ccccc34)cc2C(=O)N([C@@H](C)CO)C[C@@H]1C,2.3,-4.0,-8.4,-95.3,-3.5,·,·
CCOc1ccc(NCc2cccn2-c2nnc(N3CCC(C(=O)NCCCN4CCCCC4C)CC3)s2)cc1 (centres undefined),47.4*,0.3,22.2,79.9*,13.2,13.6µM*,i
O=C(Nc1ccccc1)N1CC(=O)N2[C@H](CO)[C@H](c3ccc(C#CC4CCCC4)cc3)[C@H]2C1,2.9,-29.1,-3.2,8.0,·,·,·
O=c1c2ccccc2nc(/C=C/c2cccnc2)n1Cc1ccccc1,39.0*,-2.5,-13.5,-52.6,·,-20.4%,·
O=C(NC1CCCCC1)C(c1cccnc1)N(C(=O)CCl)c1cccc(Cl)c1 (centres undefined),38.7*,5.7,5.0,46.2,10.4,-20.9%,·
C[C@@H]1CCCCO[C@@H](CN(C)C(=O)NC2CCCCC2)[C@@H](C)CN([C@H](C)CO)C(=O)c2cc(NS(=O)(=O)c3ccc(F)cc3)ccc2O1,-3.1,0.5,-6.2,2.8,6.7,·,·
C[C@H](CO)N1C[C@H](C)[C@H](CN(C)C(=O)Nc2ccc3c(c2)OCO3)Oc2ccc(NC(=O)C3CC3)cc2C1=O,-5.0,7.5,-0.1,5.7,2.0,·,·
C(=C\c1ccncc1)/c1ccncc1,21.5,5.7,-3.8,-3.0,·,-18.7%,·
Cc1noc(C)c1S(=O)(=O)N(C)C[C@@H]1OCCCC[C@H](C)Oc2ccc(NS(C)(=O)=O)cc2C(=O)N([C@H](C)CO)C[C@H]1C,-1.9,4.0,-6.0,12.6,·,·,·
C[C@H](CO)N1C[C@H](C)[C@@H](CN(C)Cc2ccncc2)Oc2ccc(NC(=O)CCCCCC(=O)Nc3ccccc3N)cc2CC1=O,-1.8,-5.4,-2.6,-14.7,7.5,·,·
C=CC(=C)CC(NC)c1ccccc1 (centres undefined),27.7*,-16.6,-29.5,58.8*,-15.6,·,i
NC(=NCCCCCCN=C(N)/N=C(\N)Nc1ccc(Cl)cc1)/N=C(\N)Nc1ccc(Cl)cc1,53.4*!,9.2,-4.6,94.7*,59.1*!,-9.2%,i
Clc1ccc2nc(C3CCCCC3)c(CC3CCCCC3)n2c1,-8.7,·,-6.3,-18.3,0.1,·,·
COc1ccc(S(=O)(=O)N[C@@H]2CC[C@@H](CCNC(=O)Cc3ccccn3)O[C@@H]2CO)cc1,·,-1.8,·,·,·,·,·
NC(=NCc1ccccc1)NN=Cc1ccnc2ccccc12,26.7*,2.0,0.5,64.3*,·,·,i
COc1cccc(S(=O)(=O)N2CC[C@@H]3[C@H](CO)Nc4ccc(Br)cc4[C@@H]32)c1,·,1.2,·,·,2.9,·,·
CNC[C@@H]1Oc2ccc(N)cc2CC(=O)N(C)C[C@@H]1C,·,-5.9,·,·,·,·,·
CO[C@@H]1CN(C)C(=O)c2ccc(NC(=O)c3cc(C)on3)cc2OC[C@H](C)N(C(=O)C2CC2)C[C@H]1C,-1.7,3.4,-1.6,-12.0,-3.6,·,·
C#CCOCCOCCOCCNc1nc(N2CCN(C(=O)[C@H](CCCN=C(N)N)n3cc(C(N)[C@@H](C)CC)nn3)CC2)nc(N2CCN(C(=O)[C@H](CCCCN)n3cc([C@@H](N)[C@H](C)CC)nn3)CC2)n1 (some centres undefined),46.1*,12.3,-0.7,62.9*,3.8,-9.7%,i
CCC(=O)NC(c1ccc(N(C)C)cc1)c1c(O)ccc2ccccc12 (centres undefined),24.1,-10.5,-4.0,-7.6,-2.2,-17.2%,·
CN(C)CCNc1ncnc2c1sc1nc(-c3ccccc3)c3c(c12)CCCC3,?,193.5*,-13.7,69.6*,7.5,-13.9%,i
CC(C)Nc1ccc(Nc2ccnc3cc4ccccc4cc23)cc1,83.5*,-60.8,0.2,99.0*,·,2.98µM*,22.4µM*
Cc1ccc2c(c1)c1c(n2CC(O)CN2CCCCCC2)CCCC1 (centres undefined),35.4*,-20.3,-0.9,80.5*,5.2,-6.5%,i
CO[C@@H]1CN(C)C(=O)c2ccc(NC(=O)C3CC3)cc2OC[C@H](C)NC[C@H]1C,-2.5,15.3,-3.2,-0.9,-5.4,·,·
C[C@H]1CN([C@@H](C)CO)C(=O)Cc2cc(NC(=O)CCCCCC(=O)Nc3ccccc3N)ccc2O[C@H]1CN(C)S(=O)(=O)c1ccc(F)cc1,0.4,11.7,8.5,-14.1,2.0,·,·
SMILES,MLL AF4-AF9 inh,INS-1E GSIS act,S100A4 MyoIIA,RAD52 inh,RAD54 inh,AlphaScreen intf,DNA binder FP
CN1CCN(c2cc(-c3cc(O)c4ncccc4c3)ccn2)CC1,83.9*,27.1,-5.1,106.9*,26.0,·,i
CCCC(=O)NC(c1ccc(OC)cc1)c1ccc2cccnc2c1O (centres undefined),28.8*,18.9,-3.1,-17.8,·,2.57µM*,·
CN(C)S(=O)(=O)c1ccc(C(=O)OCc2nnc(-c3ccccc3)o2)cc1,-1.3,-2.7,-4.0,-7.1,-4.7,·,·
CC[C@H](C)Cc1cn([C@@H](CCCN=C(N)N)C(=O)NCCCCCCCCCCC(=O)N2CCNCC2)nn1,-28.5,15.7,4.9,52.0*,11.6,·,i
CN(C)c1ccc(Nc2nc(N)c3ccccc3n2)cc1,60.4*,19.4,-0.4,45.5,21.9,11.9µM*,i
COc1ccc2c(c1O)-c1ccccc1CCN(C)C2,-0.7,6.8,33.3,-17.3,-3.6,·,·
COCC#Cc1cnc2c(c1)C(=O)N([C@H](C)CO)C[C@@H](C)[C@@H](CN(C)C(=O)CCN1CCCCC1)O2,-4.2,-0.7,-6.1,-9.2,14.9,·,·
CCN1CCCc2cc(CN(CCN3CCOCC3)C(=S)Nc3cccc(C)c3)ccc21,37.1*,-31.6,-4.2,-11.1,3.4,-21.7%,·
Cc1noc(C)c1NC(=O)N(C)C[C@@H]1Oc2ccc(NC(=O)CCN3CCOCC3)cc2C(=O)N([C@@H](C)CO)C[C@H]1C,-1.4,6.2,3.4,6.1,2.9,·,·
COc1cccc(NC(=O)N[C@H]2C=C[C@H](CC(=O)N3CCN(C)CC3)O[C@H]2CO)c1,-5.2,-3.7,-3.6,4.3,·,·,·
Fc1ccccc1CNc1nc(NCC2CC2)nc2ccsc12,3.2,-29.0,1.0,51.2*,-8.7,·,i
CCOc1ccc(OCC(O)CNC2CCN(Cc3ccccc3)CC2)cc1 (centres undefined),·,28.3,·,·,1.1,·,·
C[n+]1c(-c2ccc(C=NNC(=O)c3ccc(C(=O)NN=Cc4ccc(-c5cn6ccccc6[n+]5C)cc4)cc3)cc2)cn2ccccc21,77.9*,·,2.9,94.1*,·,-18.1%,26µM*
COc1cc(O)c(C(CCN2CCCCC2)c2ccc(N(C)C)cc2)c(OC)c1 (centres undefined),33.3*,10.7,3.3,2.7,-4.6,12.1µM*,·
COc1cc(NCCCCCCN)c2ncccc2c1OC,42.7*,1.1,28.3,63.4*,·,-30.1%,i
